Screening results deposited in PubChem BioAssay by SRMLSC.
PostGolgi ctrl – growth of the yeast control strain, post-Golgi counter-screen | efflux-deficient yeast background strain, growth absorbance A615, 16 h | inhibition, % at 10 µM | 5% of 98,000 active | AID 738
Yeast life ext – extends the lifespan of yeast | S. cerevisiae growth with nicotinamide, OD615; deaD strain in restrictive glucose medium | 0.68% of 130,000 active | inhibition of the nicotinamide effect, % at 10 µM | AID 775;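 active means inhibition above a set limit, placed 3 SD over the median of all compounds, cut at about 26% in these data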
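System: DeaD-strain S. cerevisiae / Buffer or medium: CSMM-D, restrictive glucose (dextrose) synthetic minimal medium / Probe or stimulus: nicotinamide, 1.5 mM, co-present with compound / Compound: one concentration, 10 µM, DMSO 0.25% / Incubation: 48 h compound exposure at 30 °C, humidified / Technique: optical density (absorbance) at 615 nm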
Yeast growth inh – chemicals that inhibit yeast BB579 growth in restrictive medium (lifespan-shortening candidates). inhibition, % at 10 µM. 0.51% of 140,000 active. S. cerevisiae BB579 growth, OD615, 48 h;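 active means inhibition above a set limit, 3 SD over the mean compound inhibition, cut at about 44% in these data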
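Test system: S. cerevisiae DeaD strain BB579 yeast; Medium: restrictive CSMM-D medium; Compound: one dose, 10 µM compound with 0.25% DMSO; Incubation: 4 h cell preincubation, 48 h compound exposure, 30 °C humidified; Signal: OD at 615 nm; Benchmarks: amphotericin B at 10 µg/mL as positive control.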
PostGolgi yeast – growth inhibition of a yeast mutant, post-Golgi transport screen | post-Golgi transport phenotypic cell assay | inhibition, % at 10 µM | 0.9% of 98,000 active;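 further: yeast cells grown in 1536-well plates; yeast grown about 18 h at 30C before absorbance read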
A number is an active result. Shown is part of a subset that was picked to be rich in hits. Unless noted, no stated cut-off is given here; in the data, active means inhibition above about 30%; inactive means the rest.

What do the screens show for `COc1ccccc1N1CCN(C(c2ccc(Cl)cc2)c2nnnn2C(C)(C)C)CC1` (configuration not stated)?
PostGolgi ctrl: 44.1; Yeast life ext: inactive; Yeast growth inh: inactive; PostGolgi yeast: inactive

Results for COC(=O)C1C(=O)OC(C)(C)C1C(C)C(=O)c1ccccc1 (configuration not stated) ?
PostGolgi ctrl: inactive; Yeast life ext: inactive; Yeast growth inh: inactive; PostGolgi yeast: inactive

How did C/C(CC1(O)C(=O)N(C)c2ccccc21)=N\O (configuration not stated) do in these assays?
PostGolgi ctrl: inactive; Yeast life ext: inactive; Yeast growth inh: inactive; PostGolgi yeast: inactive

Results for CCCNC(=O)C(C)n1c2ccccc2c2nc(=O)cc(C)n21 (configuration not stated) ?
PostGolgi ctrl: 33; Yeast life ext: inactive; Yeast growth inh: inactive; PostGolgi yeast: inactive

How did COC(=O)CCSCc1cn2cc(Cl)ccc2n1 do in these assays?
PostGolgi ctrl: inactive; Yeast life ext: inactive; Yeast growth inh: inactive; PostGolgi yeast: inactive

Results for COc1cccc(CSc2nc3ccccc3cc2C=O)c1 ?
PostGolgi ctrl: 51; Yeast life ext: 84; Yeast growth inh: inactive; PostGolgi yeast: 33

Results for CC(C)(C)n1nnnc1CN(Cc1cccnc1)Cc1ccccc1Cl ?
PostGolgi ctrl: inactive; Yeast life ext: inactive; Yeast growth inh: inactive; PostGolgi yeast: 50.3

What do the screens show for `Cn1c(C2=C(O)CN(c3ccc4c(c3)OCCO4)C2=N)nc2ccccc21`?
PostGolgi ctrl: inactive; Yeast life ext: inactive; Yeast growth inh: inactive; PostGolgi yeast: inactive

Results for COc1c2c(nc3occc13)C(CCC(C)(C)O)(OC)C(O)CC2 (configuration not stated) ?
PostGolgi ctrl: 30.0; Yeast life ext: inactive; Yeast growth inh: inactive; PostGolgi yeast: inactive

What do the screens show for `CCCn1c(CNc2ccc(Br)cc2)nc2ccccc21`?
PostGolgi ctrl: 71; Yeast life ext: inactive; Yeast growth inh: inactive; PostGolgi yeast: inactive

Results for COc1ccc(NC2SC(=O)N(CC(=O)O)C2=O)cc1 (configuration not stated) ?
PostGolgi ctrl: 37; Yeast life ext: inactive; Yeast growth inh: inactive; PostGolgi yeast: inactive

How did c1cnc2c(c1)ccc1cccnc12 do in these assays?
Yeast life ext: inactive; Yeast growth inh: 99

Results for CCn1ncc(C2=NOC(C(=O)NCc3ccccc3)C2)c1C (configuration not stated) ?
PostGolgi ctrl: inactive; Yeast life ext: inactive; Yeast growth inh: inactive; PostGolgi yeast: inactive

What do the screens show for `CCCn1c(SCC(=O)N2CCCc3ccccc32)nnc1-c1ccco1`?
PostGolgi ctrl: 35.6; Yeast life ext: inactive; Yeast growth inh: inactive; PostGolgi yeast: inactive

Results for Oc1ccccc1-c1nc(NCC2CCCO2)c2ccccc2n1 (configuration not stated) ?
PostGolgi ctrl: 56; Yeast life ext: inactive; Yeast growth inh: inactive; PostGolgi yeast: inactive

What do the screens show for `CCc1nnc2sc(-c3cc(-c4ccccc4)nc4ccccc34)nn12`?
PostGolgi ctrl: 33.9; Yeast life ext: inactive; Yeast growth inh: inactive; PostGolgi yeast: inactive

How did Cc1cc(C2C(C#N)=C(N)Oc3n[nH]c(C)c32)c(C)s1 (configuration not stated) do in these assays?
PostGolgi ctrl: inactive; Yeast life ext: 71.1; Yeast growth inh: inactive; PostGolgi yeast: inactive

Results for O=C1c2ccccc2C(=O)N1CCc1nc(-c2ccncc2)no1 ?
PostGolgi ctrl: inactive; Yeast life ext: inactive; Yeast growth inh: inactive; PostGolgi yeast: inactive

How did O=C(CCC(=O)N(Cc1ccco1)C(C(=O)NC1CCCC1)c1ccncc1)Nc1cccnc1 (configuration not stated) do in these assays?
PostGolgi ctrl: inactive; Yeast life ext: inactive; Yeast growth inh: inactive; PostGolgi yeast: inactive

Results for O=C(O)c1ccc2c(c1)C(=O)N(c1cc(C(=O)O)ccc1Br)C2=O ?
PostGolgi ctrl: 30; Yeast life ext: inactive; Yeast growth inh: inactive; PostGolgi yeast: inactive

What do the screens show for `Cn1c(NCc2ccccc2)nc2c1c(=O)n(Cc1ccccc1)c(=O)n2C`?
PostGolgi ctrl: inactive; Yeast life ext: inactive; Yeast growth inh: inactive; PostGolgi yeast: inactive

How did CC(C)COC(=O)c1ccc2c(c1O)C(=O)c1ccccc1C2=O do in these assays?
PostGolgi ctrl: inactive; Yeast life ext: inactive; Yeast growth inh: inactive; PostGolgi yeast: 103.9

What do the screens show for `CCC1/C(=N\O)CC(c2ccco2)NC1c1ccco1` (configuration not stated)?
PostGolgi ctrl: inactive; Yeast life ext: inactive; Yeast growth inh: inactive; PostGolgi yeast: inactive

How did COc1ccccc1-c1cc(-c2cc(Cl)ccc2O)n[nH]1 do in these assays?
PostGolgi ctrl: inactive; Yeast life ext: inactive; Yeast growth inh: inactive; PostGolgi yeast: inactive

Results for CCc1ccc2c(c1)C1(C(=O)N2)N2CCCC2C(C(=O)c2ccc3ccccc3c2)C12C(=O)Nc1ccccc12 (configuration not stated) ?
Yeast life ext: inactive; Yeast growth inh: inactive

How did CN(/N=C\c1ccc(O)c(O)c1)c1nc(-c2ccccc2)cc(-c2ccccc2)n1 do in these assays?
Yeast life ext: inactive; Yeast growth inh: inactive

How did CC(=O)N1CCCc2cc(S(=O)(=O)Nc3ccc4c(c3)OCO4)ccc21 do in these assays?
PostGolgi ctrl: 33; Yeast life ext: inactive; Yeast growth inh: inactive; PostGolgi yeast: inactive

Results for Cc1noc(NS(=O)(=O)c2ccc(N/C=C\C(=O)c3ccc4c(c3)OCO4)cc2)c1C ?
PostGolgi ctrl: 38; Yeast life ext: inactive; Yeast growth inh: inactive; PostGolgi yeast: inactive

How did CCN1CCN(c2ncnc3c2sc(=S)n3-c2ccccc2)CC1 do in these assays?
PostGolgi ctrl: inactive; Yeast life ext: inactive; Yeast growth inh: 46; PostGolgi yeast: inactive

What do the screens show for `Cc1oc(-c2ccc3c(c2)OCCO3)cc1C(=O)NC(CCC(=O)O)C(=O)O` (configuration not stated)?
PostGolgi ctrl: inactive; Yeast life ext: inactive; Yeast growth inh: inactive; PostGolgi yeast: inactive

Results for CCOC(=O)Nc1sc2nc(C)cc(C)c2c1-n1cccc1 ?
PostGolgi ctrl: 41; Yeast life ext: inactive; Yeast growth inh: inactive; PostGolgi yeast: inactive

What do the screens show for `Nc1ncc(-c2nnnn2-c2ccc(Cl)cc2)c(-c2ccc(Cl)cc2)n1`?
PostGolgi ctrl: 36; Yeast life ext: inactive; Yeast growth inh: inactive; PostGolgi yeast: inactive

How did O=C(CC(C(=O)N1CCc2ccccc21)n1ccnc1)NCc1cccnc1 (configuration not stated) do in these assays?
PostGolgi ctrl: inactive; Yeast life ext: inactive; Yeast growth inh: inactive; PostGolgi yeast: 33

How did COc1cc(NS(C)(=O)=O)c(OC)cc1NC(=O)c1cccc(F)c1 do in these assays?
PostGolgi ctrl: inactive; Yeast life ext: inactive; Yeast growth inh: inactive; PostGolgi yeast: inactive

How did Cc1ccc(C(=O)n2nnc3ccccc32)cc1[N+](=O)[O-] do in these assays?
Yeast life ext: 32; Yeast growth inh: inactive

What do the screens show for `Cc1cc2n(n1)C(c1ccc3c(c1)OCO3)Nc1c(C)cccc1-2` (configuration not stated)?
PostGolgi ctrl: inactive; Yeast life ext: inactive; Yeast growth inh: inactive; PostGolgi yeast: inactive

Results for Cc1cnn(-c2ccc3nnc(-c4ccc(Br)cc4)n3n2)c1 ?
PostGolgi ctrl: inactive; Yeast life ext: inactive; Yeast growth inh: inactive; PostGolgi yeast: inactive

What do the screens show for `CCOCCCNC(=O)C(C)NS(=O)(=O)c1ccc(C)cc1` (configuration not stated)?
PostGolgi ctrl: inactive; Yeast life ext: inactive; Yeast growth inh: inactive; PostGolgi yeast: inactive

What do the screens show for `N#CC(C#N)C(c1ccsc1)c1c(-c2ccccc2)[nH][nH]c1=O` (configuration not stated)?
PostGolgi ctrl: inactive; Yeast life ext: 40; Yeast growth inh: inactive; PostGolgi yeast: inactive

How did O=C(NCC1COc2ccccc2O1)c1ccc(NC(=O)c2ccco2)cc1 (configuration not stated) do in these assays?
PostGolgi ctrl: inactive; Yeast life ext: inactive; Yeast growth inh: inactive; PostGolgi yeast: inactive
